Source: ChEMBL document CHEMBL1141663, “Synthesis and antibacterial activity of bis-[2-hydroxy-3-(1,7,8,9,10-pentamethyl-3,5-dioxo-4-aza-tricyclo[5.2.1.0(2,6)]dec-8-en-4-yloxy)-propyl]-dimethyl-ammonium chloride” (2008)
Converted amounts (≈) assume the structure as drawn. The source made the active and inactive calls. The calls are words filed in the database; no cut-off is given here.

What was measured:
Pseudomonas aeruginosa [1] = test: Antibacterial activity against Pseudomonas aeruginosa NCTC 6749 at 10 ug/disk after 24 to 48 hrs by disc-diffusion method; assay type: functional, organism-based
Bacillus subtilis [2] = test: Antibacterial activity against Bacillus subtilis ATCC 6633 at 10 ug/disk after 24 to 48 hrs by disc-diffusion method; assay type: functional, organism-based
Escherichia coli [3] = test: Antibacterial activity against Escherichia coli ATCC […] at 10 ug/disk after 24 to 48 hrs by disc-diffusion method; assay type: functional, organism-based
Staphylococcus aureus [4] = test: Antibacterial activity against Staphylococcus aureus ATCC 25923 at 10 ug/disk after 24 to 48 hrs by disc-diffusion method
Enterococcus hirae [5] = test: Antibacterial activity against Enterococcus hirae ATCC 10541 at 10 ug/disk after 24 to 48 hrs by disc-diffusion method
Staphylococcus aureus [6] = test: Antibacterial activity against Staphylococcus aureus ATCC 6538P at 10 ug/disk after 24 to 48 hrs by disc-diffusion method
Candida albicans [7] = test: microbe, parasite or virus in culture; settings: ATCC 10231, read-out: IZ
Escherichia coli [8] = test: Antibacterial activity against Escherichia coli ATCC […] at 10 ug/disk after 24 to 48 hrs by disc-diffusion method; assay type: functional, organism-based
[9] = tested on: Bordetella bronchiseptica; test: Antibacterial activity against Bordetella bronchiseptica ATCC 4617 at 10 ug/disk after 24 to 48 hrs by disc-diffusion method; assay type: functional, organism-based
Pseudomonas aeruginosa [10] = test: Antibacterial activity against Pseudomonas aeruginosa ATCC […] at 10 ug/disk after 24 to 48 hrs by disc-diffusion method; assay type: functional, organism-based
Staphylococcus aureus [11] = test: Antibacterial activity against Staphylococcus aureus ATCC 29213 at 10 ug/disk after 24 to 48 hrs by disc-diffusion method; assay type: functional, organism-based
Staphylococcus aureus [12] = test: Antibacterial activity against Staphylococcus aureus NCTC 4163 at 10 ug/disk after 24 to 48 hrs by disc-diffusion method; assay type: functional, organism-based
Candida albicans [13] = test: Antimicrobial activity against Candida albicans ATCC 10231 at 5 ug/disk after 24 to 48 hrs by disc-diffusion method; assay type: functional, organism-based
Staphylococcus aureus [14] = test: Antibacterial activity against methicillin-resistant Staphylococcus aureus 55/05 isolates after 18 hrs; assay type: functional
Method in brief: (§1)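 Agar-dilution MIC on Mueller–Hinton II agar per CLSI guidelines. Aqueous test solutions were added to liquid agar to give two dilution series across 6.25–400 µg/mL. Solidified plates were spot-inoculated with 2 µL aliquots to a final inoculum of 10^4 […]. […] Strains were standard S. aureus strains or hospital patient isolates typed MSSA/MRSA.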

Staphylococcus aureus [15] = test: Antibacterial activity against methicillin-susceptible Staphylococcus aureus 98/06 isolates after 18 hrs; assay type: functional; method in brief: as §1
Staphylococcus aureus [16] = test: Antibacterial activity against methicillin-resistant Staphylococcus aureus 54/05 isolates after 18 hrs; assay type: functional; method in brief: as §1
Pseudomonas aeruginosa [17] = test: microbe, parasite or virus in culture; settings: NCTC 6749, read-out: IZ
Staphylococcus aureus [18] = test: Antibacterial activity against methicillin-susceptible Staphylococcus aureus 6/04 isolates after 18 hrs; assay type: functional; method in brief: as §1
Staphylococcus aureus [19] = test: Antibacterial activity against methicillin-susceptible Staphylococcus aureus 65/05 isolates after 18 hrs; assay type: functional; method in brief: as §1
Staphylococcus aureus [20] = test: Antibacterial activity against Staphylococcus aureus ATCC 29213 after 18 hrs; assay type: functional; settings: ATCC 29213, 18 h; method in brief: as §1
Staphylococcus aureus [21] = test: Antibacterial activity against methicillin-resistant Staphylococcus aureus 79/05 isolates after 18 hrs; assay type: functional; method in brief: as §1
Staphylococcus aureus [22] = test: Antibacterial activity against methicillin-resistant Staphylococcus aureus 1/04 isolates after 18 hrs; assay type: functional; method in brief: as §1
Staphylococcus aureus [23] = test: Antibacterial activity against methicillin-susceptible Staphylococcus aureus 101/06 isolates after 18 hrs; assay type: functional; method in brief: as §1
Staphylococcus aureus [24] = test: Antibacterial activity against methicillin-susceptible Staphylococcus aureus 40/05 isolates after 18 hrs; assay type: functional; method in brief: as §1
Staphylococcus aureus [25] = test: Antibacterial activity against methicillin-susceptible Staphylococcus aureus 14/04 isolates after 18 hrs; assay type: functional; method in brief: as §1
[26] = tested on: Bordetella bronchiseptica; test: microbe, parasite or virus in culture; settings: ATCC 4617, read-out: IZ
Staphylococcus aureus [27] = test: Antibacterial activity against methicillin-susceptible Staphylococcus aureus 28/04 isolates after 18 hrs; assay type: functional; method in brief: as §1
Staphylococcus aureus [28] = test: Antibacterial activity against methicillin-susceptible Staphylococcus aureus 42/05 isolates after 18 hrs; assay type: functional; method in brief: as §1
Staphylococcus aureus [29] = test: Antibacterial activity against methicillin-resistant Staphylococcus aureus 92/06 isolates after 18 hrs; assay type: functional; method in brief: as §1
Staphylococcus aureus [30] = test: microbe, parasite or virus in culture; settings: ATCC 6538P, read-out: IZ
Staphylococcus aureus [31] = test: Antibacterial activity against methicillin-susceptible Staphylococcus aureus 72/05 isolates after 18 hrs; assay type: functional; method in brief: as §1
Staphylococcus aureus [32] = test: microbe, parasite or virus in culture; settings: NCTC 4163, read-out: IZ
Staphylococcus aureus [33] = test: Antibacterial activity against methicillin-resistant Staphylococcus aureus 48/05 isolates after 18 hrs; assay type: functional; method in brief: as §1
Staphylococcus aureus [34] = test: microbe, parasite or virus in culture; settings: ATCC 29213, read-out: IZ
Staphylococcus aureus [35] = test: microbe, parasite or virus in culture; settings: ATCC 25923, read-out: IZ
Staphylococcus aureus [36] = test: Antibacterial activity against methicillin-resistant Staphylococcus aureus 46/05 isolates after 18 hrs; assay type: functional; method in brief: as §1
Enterococcus hirae [37] = test: Antibacterial activity against Enterococcus hirae ATCC 10541 at 5 ug/disk after 24 to 48 hrs by disc-diffusion method; assay type: functional, organism-based
Escherichia coli [38] = test: microbe, parasite or virus in culture; settings: ATCC 10538, read-out: IZ
Staphylococcus aureus [39] = test: Antibacterial activity against methicillin-resistant Staphylococcus aureus 83/05 isolates after 18 hrs; assay type: functional; method in brief: as §1
Staphylococcus aureus [40] = test: Antibacterial activity against methicillin-susceptible Staphylococcus aureus 60/05 isolates after 18 hrs; assay type: functional; method in brief: as §1
Escherichia coli [41] = test: microbe, parasite or virus in culture; settings: ATCC 25922, read-out: IZ
Staphylococcus aureus [42] = test: Antibacterial activity against Staphylococcus aureus ATCC 25923 after 18 hrs; assay type: functional; settings: ATCC 25923, 18 h; method in brief: as §1
Staphylococcus aureus [43] = test: Antibacterial activity against Staphylococcus aureus ATCC 6538P after 18 hrs; assay type: functional; method in brief: as §1
Staphylococcus aureus [44] = test: Antibacterial activity against methicillin-susceptible Staphylococcus aureus 69/05 isolates after 18 hrs; assay type: functional; method in brief: as §1
Staphylococcus aureus [45] = test: Antibacterial activity against methicillin-resistant Staphylococcus aureus 53/05 isolates after 18 hrs; assay type: functional; method in brief: as §1
Staphylococcus aureus [46] = test: Antibacterial activity against methicillin-susceptible Staphylococcus aureus 38/05 isolates after 18 hrs; assay type: functional; method in brief: as §1
Staphylococcus aureus [47] = test: Antibacterial activity against methicillin-susceptible Staphylococcus aureus 4/04 isolates after 18 hrs; assay type: functional; method in brief: as §1
Pseudomonas aeruginosa [48] = test: microbe, parasite or virus in culture; settings: ATCC 15442, read-out: IZ
Staphylococcus aureus [49] = test: Antibacterial activity against methicillin-resistant Staphylococcus aureus 56/05 isolates after 18 hrs; assay type: functional; method in brief: as §1
Staphylococcus aureus [50] = test: Antibacterial activity against methicillin-susceptible Staphylococcus aureus 2/04 isolates after 18 hrs; assay type: functional; method in brief: as §1
Bacillus subtilis [51] = test: microbe, parasite or virus in culture; settings: ATCC 6633, read-out: IZ
Staphylococcus aureus [52] = test: Antibacterial activity against methicillin-susceptible Staphylococcus aureus 49/05 isolates after 18 hrs; assay type: functional; method in brief: as §1
Staphylococcus aureus [53] = test: Antibacterial activity against methicillin-resistant Staphylococcus aureus 93/06 isolates after 18 hrs; assay type: functional; method in brief: as §1
Staphylococcus aureus [54] = test: Antibacterial activity against methicillin-susceptible Staphylococcus aureus 7/04 isolates after 18 hrs; assay type: functional; method in brief: as §1
Staphylococcus aureus [55] = test: Antibacterial activity against methicillin-resistant Staphylococcus aureus 47/05 isolates after 18 hrs; assay type: functional; method in brief: as §1
Staphylococcus aureus [56] = test: Antibacterial activity against methicillin-resistant Staphylococcus aureus 29/04 isolates after 18 hrs; assay type: functional; method in brief: as §1
Staphylococcus aureus [57] = test: Antibacterial activity against methicillin-susceptible Staphylococcus aureus 102/06 isolates after 18 hrs; assay type: functional; method in brief: as §1
Staphylococcus aureus [58] = test: Antibacterial activity against methicillin-susceptible Staphylococcus aureus 3/04 isolates after 18 hrs; assay type: functional; method in brief: as §1
Staphylococcus aureus [59] = test: Antibacterial activity against methicillin-resistant Staphylococcus aureus 91/06 isolates after 18 hrs; assay type: functional; method in brief: as §1
Staphylococcus aureus [60] = test: Antibacterial activity against methicillin-resistant Staphylococcus aureus 19/04 isolates after 18 hrs; assay type: functional; method in brief: as §1
Staphylococcus aureus [61] = test: Antibacterial activity against Staphylococcus aureus NCTC 4163 after 18 hrs; assay type: functional; settings: NCTC 4163, 18 h; method in brief: as §1

Clc1ccc(COC(Cn2ccnc2)c2ccc(Cl)cc2Cl)c(Cl)c1 (stereo unspecified) [MICONAZOLE]
Activity (Pseudomonas aeruginosa [1]): inactive | Activity (Bacillus subtilis [2]): inactive | Activity (Escherichia coli [3]): inactive | Activity (Staphylococcus aureus [4]): inactive | Activity (Enterococcus hirae [5]): inactive | Activity (Staphylococcus aureus [6]): inactive | zone of inhibition at 10 µg/disc (Candida albicans [7]): 20 mm | Activity (Escherichia coli [8]): inactive | Activity [9]: inactive | Activity (Pseudomonas aeruginosa [10]): inactive | Activity (Staphylococcus aureus [11]): inactive | Activity (Staphylococcus aureus [12]): inactive

O=C(O)c1cn(C2CC2)c2cc(N3CCNCC3)c(F)cc2c1=O [CIPROFLOXACIN]
Activity (Candida albicans [13]): inactive | MIC (Staphylococcus aureus [14]): 128 µg/mL (≈ 386 µM) | MIC (Staphylococcus aureus [15]): 0.25 µg/mL (≈ 0.754 µM) | MIC (Staphylococcus aureus [16]): 128 µg/mL (≈ 386 µM) | zone of inhibition at 5 µg/disc (Pseudomonas aeruginosa [17]): 26 mm | MIC (Staphylococcus aureus [18]): 0.25 µg/mL (≈ 0.754 µM) | MIC (Staphylococcus aureus [19]): 0.5 µg/mL (≈ 1.51 µM) | MIC (Staphylococcus aureus [20]): 0.5 µg/mL (≈ 1.51 µM) | MIC (Staphylococcus aureus [21]): 128 µg/mL (≈ 386 µM) | MIC (Staphylococcus aureus [22]): 64 µg/mL (≈ 193 µM) | MIC (Staphylococcus aureus [23]): 0.25 µg/mL (≈ 0.754 µM) | MIC (Staphylococcus aureus [24]): 0.5 µg/mL (≈ 1.51 µM) | MIC (Staphylococcus aureus [25]): 1 µg/mL (≈ 3.02 µM) | zone of inhibition at 5 µg/disc [26]: 31 mm | MIC (Staphylococcus aureus [27]): 1 µg/mL (≈ 3.02 µM) | MIC (Staphylococcus aureus [28]): 2 µg/mL (≈ 6.04 µM) | MIC (Staphylococcus aureus [29]): 8 µg/mL (≈ 24.1 µM) | zone of inhibition at 5 µg/disc (Staphylococcus aureus [30]): 28 mm | MIC (Staphylococcus aureus [31]): 0.25 µg/mL (≈ 0.754 µM) | zone of inhibition at 5 µg/disc (Staphylococcus aureus [32]): 26 mm | MIC (Staphylococcus aureus [33]): 128 µg/mL (≈ 386 µM) | zone of inhibition at 5 µg/disc (Staphylococcus aureus [34]): 22 mm | zone of inhibition at 5 µg/disc (Staphylococcus aureus [35]): 26 mm | MIC (Staphylococcus aureus [36]): 64 µg/mL (≈ 193 µM) | Activity (Enterococcus hirae [37]): inactive | zone of inhibition at 5 µg/disc (Escherichia coli [38]): 34 mm | MIC (Staphylococcus aureus [39]): 32 µg/mL (≈ 96.6 µM) | MIC (Staphylococcus aureus [40]): 0.5 µg/mL (≈ 1.51 µM) | zone of inhibition at 5 µg/disc (Escherichia coli [41]): 35 mm | MIC (Staphylococcus aureus [42]): 0.5 µg/mL (≈ 1.51 µM) | MIC (Staphylococcus aureus [43]): 0.5 µg/mL (≈ 1.51 µM) | MIC (Staphylococcus aureus [44]): 2 µg/mL (≈ 6.04 µM) | MIC (Staphylococcus aureus [45]): 128 µg/mL (≈ 386 µM) | MIC (Staphylococcus aureus [46]): 0.25 µg/mL (≈ 0.754 µM) | MIC (Staphylococcus aureus [47]): 0.25 µg/mL (≈ 0.754 µM) | zone of inhibition at 5 µg/disc (Pseudomonas aeruginosa [48]): 26 mm | MIC (Staphylococcus aureus [49]): 32 µg/mL (≈ 96.6 µM) | MIC (Staphylococcus aureus [50]): > 4 µg/mL | zone of inhibition at 5 µg/disc (Bacillus subtilis [51]): 40 mm | MIC (Staphylococcus aureus [52]): 0.25 µg/mL (≈ 0.754 µM) | MIC (Staphylococcus aureus [53]): 128 µg/mL (≈ 386 µM) | MIC (Staphylococcus aureus [54]): 2 µg/mL (≈ 6.04 µM) | MIC (Staphylococcus aureus [55]): 128 µg/mL (≈ 386 µM) | MIC (Staphylococcus aureus [56]): 64 µg/mL (≈ 193 µM) | MIC (Staphylococcus aureus [57]): 0.5 µg/mL (≈ 1.51 µM) | MIC (Staphylococcus aureus [58]): 0.25 µg/mL (≈ 0.754 µM) | MIC (Staphylococcus aureus [59]): > 128 µg/mL | MIC (Staphylococcus aureus [60]): 64 µg/mL (≈ 193 µM) | MIC (Staphylococcus aureus [61]): 0.5 µg/mL (≈ 1.51 µM)
